# Measured values as given in ChEMBL document CHEMBL3739352, “Anticonvulsant activity, crystal structures, and preliminary safety evaluation of N-trans-cinnamoyl derivatives of selected (un)modified aminoalkanols” (Eur J Med Chem, 2016).
# Calls of active or inactive are those of the source. The calls are words filed in the database; no cut-off is given here.
# Key:
# Salmonella typhimurium [1] = assay: Mutagenicity in Salmonella typhimurium TA98 assessed as mutagenic index at 500 ug/plate by Ames test; format: toxicity, organism-based; settings: salmonella enterica subsp. enterica serovar typhimurium
# Mus musculus [2] = assay: Neurotoxicity in albino Carworth Farms No.1 mouse at 100 mg/kg, ip after 0.5 hrs by rotarod test; format: toxicity, organism-based; settings: in vivo
# Outline: (§1)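 Mice (albino Carworth Farms No.1) were dosed i.p. at 30, 100 or 300 mg/kg in 0.5% methylcellulose. They were tested 0.5 and 4 h later on a 1-inch knurled rod rotating at 6 rpm. Neurotoxicity was scored if a mouse could not stay on the rod for at least 1 min in each of three trials. Results are given as animals toxic/animals tested, with deaths noted.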
# Salmonella typhimurium [3] = assay: Mutagenicity in Salmonella typhimurium TA1535 assessed as mutagenic index at 1000 ug/plate by Ames test; format: toxicity, organism-based; settings: salmonella enterica subsp. enterica serovar typhimurium
# Mus musculus [4] = assay: Anticonvulsant activity in albino Carworth Farms No.1 mouse assessed as protection against maximal electroshock-induced seizures at 300 mg/kg, ip after 0.5 hrs; format: functional, organism-based
# Outline: (§2)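 Mouse i.p. screen in Carworth Farms No.1 albino mice at 30, 100 or 300 mg/kg in 0.5% methylcellulose. Testing was at 0.5 and 4 h after injection, by maximal electroshock or by subcutaneous pentetrazol challenge. Scoring was number protected / number used.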
# [5] = Lipophilicity of the compound using 95% methanol in water at 1 mg/ml by RT-TLC analysis; format: physicochemical; settings: buffer
# Outline: (§3)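 Reversed-phase TLC with a methanol–water mobile phase at the stated methanol content (v/v). Compounds were spotted from 1 mg/mL methanol solutions after 1 h chamber saturation and located under UV light. Rf was measured and RM = log(1/Rf − 1) calculated.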
# Rattus norvegicus [6] = assay: Neurotoxicity in Sprague-Dawley rat at 30 mg/kg, po after 0.5 hrs; format: toxicity, organism-based; settings: in vivo
# Outline: (§4)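 Sprague-Dawley rats were given 30 mg/kg orally in 0.5% methylcellulose. Neurotoxicity was checked at 0.25, 0.5, 1.0, 2.0 and 4 h after dosing. Results are given as number of rats showing neurotoxicity/number tested.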
# Mus musculus [7] = assay: Anticonvulsant activity in albino Carworth Farms No.1 mouse assessed as protection against subcutaneous dosed pentetrazol-induced seizures at 30 mg/kg, ip after 0.5 hrs; format: functional, organism-based; outline: as §2
# Mus musculus [8] = assay: Neurotoxicity in albino Carworth Farms No.1 mouse at 30 mg/kg, ip after 0.5 hrs by rotarod test; format: toxicity, organism-based; settings: in vivo; outline: as §1
# Mus musculus [9] = assay: Anticonvulsant activity in albino Carworth Farms No.1 mouse assessed as protection against 6-Hz electroshock-induced seizures at 100 mg/kg, ip after 0.25 hrs; format: functional, organism-based
# Outline: (§5)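 Carworth Farms No.1 albino mice were dosed i.p. at 100 mg/kg (0.5% methylcellulose solution or suspension). 6-Hz seizures were induced at 32 mA at 0.25, 0.5, 1.0, 2.0 and 4 h after injection. Results are given as animals protected / animals tested.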
# Mus musculus [10] = assay: Anticonvulsant activity in albino Carworth Farms No.1 mouse assessed as protection against 6-Hz electroshock-induced seizures at 100 mg/kg, ip after 2 hrs; format: functional, organism-based; outline: as §5
# in vitro [11] = settings: human, HepG2 cells
# Salmonella typhimurium [12] = assay: Mutagenicity in Salmonella typhimurium TA1535 assessed as assessed as mutagenic index at 20 ug/plate by Ames test; format: toxicity, organism-based; settings: salmonella enterica subsp. enterica serovar typhimurium
# Outline: (§6)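 Ames preincubation test. Strain culture was grown 12 h at 37 °C in nutrient broth, then mixed with compound in DMSO (final 4, 20, 100, 500, 1000 per plate) and buffer in top agar with trace histidine. This was plated on glucose minimal agar for 48 h at 37 °C. Mutagenic index = revertants with compound / DMSO control revertants, from three independent repeats.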
# Salmonella typhimurium [13] = assay: Mutagenicity in Salmonella typhimurium TA1535 assessed as number of revertants at 100 ug/plate by Ames test (reference value: 10 +/- 3); format: toxicity, organism-based; settings: salmonella enterica subsp. enterica serovar typhimurium
# Salmonella typhimurium [14] = assay: Mutagenicity in Salmonella typhimurium TA1535 assessed as assessed as mutagenic index at 500 ug/plate by Ames test; format: toxicity, organism-based; settings: salmonella enterica subsp. enterica serovar typhimurium
# Salmonella typhimurium [15] = assay: Mutagenicity in Salmonella typhimurium TA1535 assessed as number of revertants at 4 ug/plate by Ames test (reference value: 10 +/- 3); format: toxicity, organism-based; settings: salmonella enterica subsp. enterica serovar typhimurium
# Salmonella typhimurium [16] = assay: Mutagenicity in Salmonella typhimurium TA100 assessed as mutagenic index at 20 ug/plate by Ames test; format: toxicity, organism-based; settings: salmonella enterica subsp. enterica serovar typhimurium; outline: as §6
# Rattus norvegicus [17] = assay: Anticonvulsant activity in Sprague-Dawley rat assessed as protection against maximal electroshock-induced seizures at 30 mg/kg, po after 2 hrs; format: functional, organism-based
# Outline: (§7)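 Sprague-Dawley rats were given 30 mg/kg p.o. in 0.5% methylcellulose. Maximal electroshock was applied at 0.25, 0.5, 1.0, 2.0 and 4 h after dosing. Results are reported as number of rats protected / number tested.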
# Mus musculus [18] = assay: Anticonvulsant activity in albino Carworth Farms No.1 mouse assessed as protection against subcutaneous dosed pentetrazol-induced seizures at 300 mg/kg, ip after 4 hrs; format: functional, organism-based; outline: as §2
# in vitro [19] = settings: human, HepG2 cells; remark: listed apart in the source
# Rattus norvegicus [20] = assay: Anticonvulsant activity in Sprague-Dawley rat assessed as protection against maximal electroshock-induced seizures at 30 mg/kg, po after 0.5 hrs; format: functional, organism-based; outline: as §7
# Salmonella typhimurium [21] = assay: Mutagenicity in Salmonella typhimurium TA100 assessed as mutagenic index at 4 ug/plate by Ames test; format: toxicity, organism-based; settings: salmonella enterica subsp. enterica serovar typhimurium; outline: as §6
# Rattus norvegicus [22] = assay: Neurotoxicity in Sprague-Dawley rat at 30 mg/kg, po after 4 hrs; format: toxicity, organism-based; settings: in vivo; outline: as §4
# Mus musculus [23] = assay: Anticonvulsant activity in albino Carworth Farms No.1 mouse assessed as protection against maximal electroshock-induced seizures at 30 mg/kg, ip after 0.5 hrs; format: functional, organism-based; outline: as §2
# [24] = Hepatotoxicity against human HepG2 cells assessed as cell viability at 10 uM after 24 hrs by MTT assay relative to control; format: toxicity, cell-based; settings: read-out: Activity
# Outline: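 HepG2 cells (EMEM, 10% FBS, 37 °C, 5% CO₂) were seeded at 1 × 10⁴ per well and cultured overnight. They were then exposed to increasing compound concentrations for 24 h. MTT reagent was added for 3 h and formazan crystals dissolved before reading. Data are mean ± SD of at least three independent experiments, relative to untreated control.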
# Mus musculus [25] = assay: Neurotoxicity in albino Carworth Farms No.1 mouse at 30 mg/kg, ip after 4 hrs by rotarod test; format: toxicity, organism-based; settings: in vivo; outline: as §1
# Salmonella typhimurium [26] = assay: Mutagenicity in Salmonella typhimurium TA100 assessed as number of revertants at 20 ug/plate by Ames test (reference value: 77 +/-4); format: toxicity, organism-based; settings: salmonella enterica subsp. enterica serovar typhimurium
# Outline: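 Salmonella TA100 preincubation Ames assay: overnight-type 12 h broth culture at 37 °C, compound in DMSO at final 4–1000 per plate, top agar with trace histidine, glucose minimal agar, 48 h at 37 °C. Revertant colonies per plate were counted, with a DMSO negative control and a sodium azide positive control. Three independent repetitions were run.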
# in vitro [27] = settings: human, HepG2 cells; remark: listed apart in the source
# [28] = Lipophilicity of the compound using 85% methanol in water at 1 mg/ml by RT-TLC analysis; format: physicochemical; settings: buffer; outline: as §3
# Salmonella typhimurium [29] = assay: Mutagenicity in Salmonella typhimurium TA1535 assessed as number of revertants at 500 ug/plate by Ames test (reference value: 10 +/- 3); format: toxicity, organism-based; settings: salmonella enterica subsp. enterica serovar typhimurium
# Mus musculus [30] = assay: Anticonvulsant activity in albino Carworth Farms No.1 mouse assessed as protection against maximal electroshock-induced seizures at 100 mg/kg, ip after 0.5 hrs; format: functional, organism-based; outline: as §2
# Mus musculus [31] = assay: Anticonvulsant activity in albino Carworth Farms No.1 mouse assessed as protection against 6-Hz electroshock-induced seizures at 100 mg/kg, ip after 1 hr; format: functional, organism-based; outline: as §5
compound,measurement,setting,value
CC(C)C(CO)NC(=O)/C=C/c1ccccc1 (racemic),Activity_index,Salmonella typhimurium [1],0.8
same,Activity,Mus musculus [2],Non-toxic
same,Activity_index,Salmonella typhimurium [3],0.7
same,Activity,Mus musculus [4],Active
same,Rm,[5],-0.63
same,Activity,Rattus norvegicus [6],Non-toxic
same,Activity,Mus musculus [7],inactive
same,Activity,Mus musculus [8],Non-toxic
same,Activity,Mus musculus [9],Active
same,Activity,Mus musculus [10],inactive
same,"viability at 24 h, 100 µM",in vitro [11],90%
same,Activity_index,Salmonella typhimurium [12],0.6
same,Activity,Salmonella typhimurium [13],6
same,Activity_index,Salmonella typhimurium [14],0.7
same,Activity,Salmonella typhimurium [15],5
same,Activity_index,Salmonella typhimurium [16],1
same,Activity,Rattus norvegicus [17],inactive
same,Activity,Mus musculus [18],inactive
same,"viability at 24 h, 25 µM",in vitro [19],98%
same,Activity,Rattus norvegicus [20],inactive
same,Activity_index,Salmonella typhimurium [21],1.1
same,Activity,Rattus norvegicus [22],Non-toxic
same,Activity,Mus musculus [23],inactive
same,"viability at 24 h, 10 µM",[24],95.2%
same,Activity,Mus musculus [25],Non-toxic
same,Activity,Salmonella typhimurium [26],75
same,"viability at 24 h, 10 µM",in vitro [27],98%
same,Rm,[28],-0.16
same,Activity,Salmonella typhimurium [29],7
same,Activity,Mus musculus [30],inactive
same,Activity,Mus musculus [31],inactive
